The source made the active and inactive calls. No cut-off for these calls is given here.

For test [1], the target named is Sterol 14-alpha demethylase (Trypanosoma cruzi (strain CL Brener)) (UniProt Q7Z1V1). As to the kind of experiment: Inhibition of sterol 14-alpha-demethylase in Trypanosoma cruzi epimastigotes infected in BESM cells assessed as accumulation of lanosterol and eburicol precursors at 5 uM after 72 hrs. It is filed as cell-based. The essentials: (§1)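 Log-phase epimastigotes were grown axenically in BHT medium (fetal bovine serum, brain heart infusion) and exposed to 5 μM compound for 72 h, with untreated parasites as the control. Pellets were washed in PBS, extracted in chloroform for 24 h at room temperature, BSTFA-derivatized, and sterols were analysed by GC-MS on a DB5-MS column (200→300°C at 15°C/min).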
Sterol 14-alpha demethylase (Trypanosoma cruzi (strain CL Brener)), sequence (Q7Z1V1 whole entry, looked up, the tested form may be a part): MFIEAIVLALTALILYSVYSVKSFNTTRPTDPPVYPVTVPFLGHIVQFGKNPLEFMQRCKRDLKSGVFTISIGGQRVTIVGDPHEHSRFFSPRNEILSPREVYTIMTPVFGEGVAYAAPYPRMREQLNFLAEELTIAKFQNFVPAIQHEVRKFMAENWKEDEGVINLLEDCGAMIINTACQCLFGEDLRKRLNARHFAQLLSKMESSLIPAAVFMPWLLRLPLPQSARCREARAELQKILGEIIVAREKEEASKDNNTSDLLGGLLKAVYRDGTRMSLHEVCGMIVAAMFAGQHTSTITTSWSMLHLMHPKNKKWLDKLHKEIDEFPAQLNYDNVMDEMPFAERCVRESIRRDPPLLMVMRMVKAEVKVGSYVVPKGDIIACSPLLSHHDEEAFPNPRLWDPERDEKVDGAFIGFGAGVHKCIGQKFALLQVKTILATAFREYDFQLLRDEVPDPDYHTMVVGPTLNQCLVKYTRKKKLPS

Test [2] shares this target. Nature of the test: Inhibition of sterol 14-alpha-demethylase in Trypanosoma cruzi epimastigotes infected in BESM cells assessed as reduction in episterol content at 5 uM after 72 hrs. It is filed as cell-based. An outline of the steps:
as §1

For test [3] the target is unchanged. Nature of the test: Inhibition of sterol 14-alpha-demethylase in Trypanosoma cruzi epimastigotes infected in BESM cells assessed as reduction in fecosterol content at 5 uM after 72 hrs. It is filed as cell-based. An outline of the steps:
as §1

The target is the same in test [4]. As to the kind of experiment: Inhibition of sterol 14-alpha-demethylase in Trypanosoma cruzi amastigotes infected in BESM cells assessed as accumulation of lanosterol and eburicol precursors at 5 uM after 72 hrs. It is filed as cell-based. The essentials:
(§2)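 T. cruzi CA-I/72 amastigotes were grown in BESM cells in RPMI 1640 with 5% heat-inactivated FCS at 37°C under 5% CO2. Monolayers were infected for 24 h, then the medium was replaced with 5 μM compound or DMSO; noninfected BESM cells served as a control. Lipids were extracted with chloroform, TMS-derivatized with BSTFA for 2 h, and sterols identified by GC-MS from [M−90]+ and [M+73]+ ions.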

Test [5] has the same target. As to the kind of experiment: Inhibition of sterol 14-alpha-demethylase in Trypanosoma cruzi amastigotes infected in BESM cells assessed as reduction in episterol content at 5 uM after 72 hrs. It is filed as cell-based. An outline of the steps: as §2
For test [6] the target is unchanged. As to the kind of experiment: Inhibition of sterol 14-alpha-demethylase in Trypanosoma cruzi amastigotes infected in BESM cells assessed as reduction in fecosterol content at 5 uM after 72 hrs. The format is cell-based. The essentials:
as §2

Test [7] concerns Trypanosoma cruzi. Nature of the test: Antimicrobial activity against Trypanosoma cruzi infected in C3H mouse at 40 mg/kg, ip BID administered 24 hrs post infection measured after 12 days. The format is functional, organism-based. Also on record: dose 40 mg/kg. The essentials:
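Female C3H mice (7–8 weeks, 17.5–18.0 g, five per group) infected i.p. with 10⁶ tissue-culture trypomastigotes of T. cruzi CA-I/72. Dosing began 24 h postinfection: i.p. in 100 μl of 60% DMSO–40% ddH₂O, twice daily for 30 days. An untreated infected group served as control. Mice were scored for clinical signs (ascitic abdomen, hind-leg weakness) at day 12 postinfection.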

The target in test [8] is Sterol 14-alpha demethylase (Trypanosoma cruzi (strain CL Brener)) (UniProt Q7Z1V1). Conditions: BESM, 10 uM.
Test [9] has the same target. Conditions: BESM, 10 uM. This is another data set of the same source.
Test [10] has the same target. As to conditions: BESM, 10 uM. This is another data set of the same source.
Test [11] has the same target. As to conditions: BESM, 10 uM. This is another data set of the same source.
Test [12] shares this target. As to conditions: BESM, 10 uM. The source holds these as a separate data set.
The target is the same in test [13]. Conditions: BESM, 10 uM. The source holds these as a separate data set.
Test [14] shares this target. Conditions: BESM, 10 uM. The source holds these as a separate data set.
Test [15] has the same target. As to conditions: BESM, 10 uM. The source holds these as a separate data set.
For test [16] the target is unchanged. As to conditions: BESM, 10 uM. This is another data set of the same source.
Test [17] shares this target. Conditions: BESM, 10 uM. This is another data set of the same source.
The subject of test [18] is Trypanosoma cruzi. As to the kind of experiment: Antimicrobial activity against Trypanosoma cruzi infected in C3H mouse at 50 mg/kg, ip BID administered 24 hrs post infection measured after 12 days. It is filed as functional, organism-based. On the set-up: dose 50 mg/kg. An outline of the steps:
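Female C3H mice (7–8 weeks, 17.5–18.0 g, five per group) infected i.p. with 10⁶ tissue-culture trypomastigotes of T. cruzi CA-I/72. The cruzain cysteine-protease inhibitor was given from 24 h postinfection: i.p. in 100 μl of 30% DMSO–70% ddH₂O, twice daily for 30 days. An untreated infected group served as control. Clinical signs (ascites, hind-leg weakness) were assessed at day 12 postinfection.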

Test [19] addresses Sterol 14-alpha demethylase (Trypanosoma cruzi (strain CL Brener)) (UniProt Q7Z1V1). Nature of the test: Inhibition of sterol 14-alpha-demethylase in Trypanosoma cruzi amastigotes infected in BESM cell assessed as cell death at 0.25 uM after 72 hrs by electron microscopy.
The target is the same in test [20]. As to the kind of experiment: Inhibition of sterol 14-alpha-demethylase in Trypanosoma cruzi amastigotes infected in BESM cell assessed as abnormalities in nuclear DNA at 0.25 uM after 72 hrs by electron microscopy. The format is cell-based.
Test [21] shares this target. Nature of the test: Inhibition of sterol 14-alpha-demethylase in Trypanosoma cruzi amastigotes infected in BESM cell assessed as abnormalities in nuclear membrane at 0.25 uM after 72 hrs by electron microscopy. It is filed as cell-based.
Test [22] has the same target. As to the kind of experiment: Inhibition of sterol 14-alpha-demethylase in Trypanosoma cruzi amastigotes infected in BESM cell assessed as appearance of large autophagic vesicles at 0.25 uM after 48 hrs by electron microscopy. The format is cell-based.
For test [23] the target is unchanged. Nature of the test: Inhibition of sterol 14-alpha-demethylase in Trypanosoma cruzi amastigotes infected in BESM cell assessed as swelling of nuclear membrane at 0.25 uM after 48 hrs by electron microscopy. The format is cell-based.
Test [24] shares this target. Nature of the test: Inhibition of sterol 14-alpha-demethylase in Trypanosoma cruzi amastigotes infected in BESM cell assessed as blebbing of the cell membrane at 0.25 uM after 48 hrs by electron microscopy. It is filed as cell-based.
Test [25] has the same target. As to the kind of experiment: Inhibition of sterol 14-alpha-demethylase in Trypanosoma cruzi epimastigotes infected in BESM cell assessed as abnormalities in nuclear membrane at 0.25 uM after 72 hrs by electron microscopy. The format is cell-based.
The target is the same in test [26]. Nature of the test: Inhibition of sterol 14-alpha-demethylase in Trypanosoma cruzi epimastigotes infected in BESM cell assessed as abnormalities in nuclear DNA at 0.25 uM after 72 hrs by electron microscopy. The format is cell-based.
The target is the same in test [27]. Nature of the test: Inhibition of sterol 14-alpha-demethylase in Trypanosoma cruzi epimastigotes infected in BESM cell assessed as cell death at 0.25 uM after 72 hrs by electron microscopy. The format is cell-based.
Test [28] has the same target. Nature of the test: Inhibition of sterol 14-alpha-demethylase in Trypanosoma cruzi epimastigotes infected in BESM cell assessed as effect on cell division at 0.25 uM after 72 hrs by electron microscopy. It is filed as cell-based.

In the case of `CC1CCC(C(=O)NC(Cc2c[nH]c3ccccc23)C(=O)Nc2ccncc2)CC1` (centres undefined), the inhibition result in test [1], in test [2], in test [3], in [4], in [5] and in test [6] was “Active” each time. Also, the inhibition entry in test [8], in test [12], in [13], in [14], in [15] and in [16] was “Active” throughout. The outcome with Trypanosoma cruzi [7] was Active. The inhibition entry in test [9], in test [10], in test [11] and in test [17] was “inactive” each time.
Regarding `CN1CCN(C(=O)N[C@@H](Cc2ccccc2)C(=O)N[C@H](/C=C/S(=O)(=O)c2ccccc2)CCc2ccccc2)CC1`, the result in the test with Trypanosoma cruzi [18] was Active.
On to `CC[C@@H]([C@H](C)O)n1ncn(-c2ccc(N3CCN(c4ccc(OC[C@@H]5CO[C@@](Cn6cncn6)(c6ccc(F)cc6F)C5)cc4)CC3)cc2)c1=O`, for which the inhibition result in test [19], in test [20], in test [21], in [22], in [23] and in test [24] was “Active” each time. The inhibition entry in test [1], in test [2], in test [3], in test [4], in test [5] and in test [6] was “Active” in each case. Besides, the inhibition result in [25], in test [26], in [27] and in [28] was “inactive” throughout.

The record behind these values is ChEMBL document CHEMBL1255502, “A nonazole CYP51 inhibitor cures Chagas' disease in a mouse model of acute infection” (Antimicrob Agents Chemother, 2010).
